What was measured:
DMS-273 = experiment: Growth inhibition of human DMS273 cells after 48 hrs by sulforhodamine B assay; format: functional; conditions: DMS-273, 48 h
Method in brief: (§1)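 Yamori 39-line human cancer panel, NCI method with modifications. Cells plated in RPMI 1640 plus 5% FBS, attached overnight, then exposed 48 h to compound at 10^-8, 10^-7, 10^-6, 10^-5 and 10^-4 M. Sulforhodamine B staining read at 525 nm; % growth = 100[(T−T0)/(C−T0)] from duplicate-point averages, with T0 the time-zero absorbance. GI50 is the concentration giving 50.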

NCI-H460 = experiment: Growth inhibition of human NCI-H460 cells after 48 hrs by sulforhodamine B assay; format: functional; conditions: NCI-H460, 48 h; method in brief: as §1
SNB-75 = experiment: Growth inhibition of human SNB75 cells after 48 hrs by sulforhodamine B assay; format: functional; conditions: SNB-75, 48 h; method in brief: as §1
[1] = Growth inhibition of human HBC5 cells after 48 hrs by sulforhodamine B assay; format: functional; conditions: HBC5, 48 h; method in brief: as §1
[2] = Octanol-water partition coefficient, log P of the compound by HPLC analysis; format: physicochemical
Method in brief: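 log P was estimated from HPLC retention, with column dead time measured using unretained formamide.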

**Q.** With `CC1(C)CC[C@@H]2CC(=O)O[C@@H](CO)CC(=O)O[C@@H]3C[C@@H](CCCCc4cccc(O)c4)O[C@@]1(C3)O2` as the molecule, how does the GI50 (DMS-273) read?
**A.** 12.6 µM

**Q.** What about the GI50 (NCI-H460) of the same molecule?
**A.** 2.51 µM

**Q.** And the GI50 (SNB-75)?
**A.** 15.8 µM

**Q.** What about the GI50 [1] of the same molecule?
**A.** 17.4 µM

**Q.** Which logP [2] does the source give for `CC1(C)CC[C@@H]2CC(=O)O[C@@H](CO)CC(=O)O[C@@H]3C[C@@H](CCCCc4ccccc4)O[C@@]1(C3)O2` here?
**A.** 4.8
